Tn7 DDE FP – inhibitors of Tn7 peptide binding to human fibrin DD(E) | inhibition, % at 8.3 µM | AID 720508 | hit rate 0.13% among 370,000 | P02675 | FP displacement of FITC-Tn7 peptide from fibrin DD(E); 0% = median of compound wells per plate;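 active means inhibition above the mean of compounds falling within the control limits plus 3 SD of them, cut at about 14% in these data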;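 further: 0% = plate median of compound wells and 100% = 10 µM Aha-Tn7 peptide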
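Assay system: human fibrin DD(E) protein / Input: 2 µM fibrin DD(E) / Benchmarks: high control of 10 µM Aha-Tn7 peptide / Measured by: fluorescence polarization of the labelled Tn7 tracer / Medium: Tris buffer with calcium and detergent, pH 7.8 / Timing: 10 min compound pre-incubation, 3 h probe incubation at room temperature / Repeats: one replicate per compound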
HTRA1 inhibitor – inhibitors of human serine peptidase HTRA1 | AID 504803 | Q92743 | recombinant HTRA1, FP-rhodamine activity-based probe, fluorescence polarization | hit rate 0.5% among 340,000 | inhibition, % at 5.96 µM; in the data active means inhibition above about 36%;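 further: 0% = enzyme with DMSO and 100% = wells lacking enzyme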
Target sequence (Q92743 whole entry, looked up): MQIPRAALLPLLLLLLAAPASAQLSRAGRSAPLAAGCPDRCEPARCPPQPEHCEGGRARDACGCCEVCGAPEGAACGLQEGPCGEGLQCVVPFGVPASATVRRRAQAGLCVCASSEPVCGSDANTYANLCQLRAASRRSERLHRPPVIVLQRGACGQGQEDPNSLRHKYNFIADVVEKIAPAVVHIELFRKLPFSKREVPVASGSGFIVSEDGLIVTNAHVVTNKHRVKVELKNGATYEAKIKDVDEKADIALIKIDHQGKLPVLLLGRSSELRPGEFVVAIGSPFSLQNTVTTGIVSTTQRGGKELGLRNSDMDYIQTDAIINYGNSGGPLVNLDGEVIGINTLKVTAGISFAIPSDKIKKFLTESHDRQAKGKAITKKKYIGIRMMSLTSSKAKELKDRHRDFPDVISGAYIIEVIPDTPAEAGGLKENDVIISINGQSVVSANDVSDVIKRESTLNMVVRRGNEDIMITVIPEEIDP
SIAE primary – blocks human sialic acid acetylesterase. Q9HAT2. SIAE FP-Rh probe binding, fluorescence polarization. inhibition, % at 9.66 µM. hit rate 0.69% among 370,000. AID 1053197;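 active means inhibition above a cutoff: mean of compounds within the control limits plus 3 SD of those, cut at about 17% in these data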;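 further: 0% = plate median of compound wells and 100% = probe without SIAE protein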
TCR-CD3 inh – blocks the human TCR-CD3 interaction | TAMRA-labeled TCR probe fluorescence, biochemical | inhibition, % at 9.4 µM | hit rate 0.37% among 360,000 | AID 651800;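 further: recombinant mutant TCR 2C K166C tagged with TAMRA read by polarization; 0% = receptor in buffer alone and 100% = receptor with positive control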
mABHD4 FP – inhibits mouse alpha/beta hydrolase domain 4 | Q8VD66 | purified mABHD4, FP-Rh probe fluorescence polarization | inhibition, % at 8.92 µM | AID 720543 | hit rate 0.54% among 370,000;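 active means inhibition exceeding the mean over every tested compound plus 3 SD, cut at about 30% in these data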;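 further: 0% = plate median of compound wells and 100% = S159A mutant with DMSO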
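Assay system: Wild-type mouse ABHD4 protein | Medium: HEPES pH 7.0 buffer, 150 mM NaCl, 0.01% Pluronic F-127 | Incubation: Enzyme–compound pre-incubation 45 min, then probe 60 min, both 25 °C | Technique: Fluorescence polarization with parallel and perpendicular emission, 525/598 nm | Evaluation: % inhibition of FP-Rh probe binding versus controls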
Tn6 DDE FP – disrupts Tn6 cyclic peptide binding to fibrin D-Dimer-E complex | P02675 | Fibrin DD(E) TRITC-Tn6 fluorescence polarization displacement | inhibition, % at 8.3 µM | hit rate 0.21% among 370,000 | AID 720509;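 active means inhibition above a per-campaign cutoff: mean of compounds within control limits plus 3 SD, cut at about 15% in these data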;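 further: 0% = median of all compound wells on the plate and 100% = blocking peptide control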
BSA TAMRA ctr – counter-screen for TCR-CD3 interaction inhibitors: BSA probe. shares compounds with TCR-CD3 inh. TAMRA-labeled BSA probe fluorescence counterscreen. inhibition, % at 9.4 µM. hit rate 10% among 1,200. AID 652035; in the data active means inhibition above about 23%;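 further: 0% = buffer low control and 100% = reference high control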
TCR-CD3 conf – confirmation of human TCR-CD3 interaction inhibitors. shares compounds with TCR-CD3 inh. TAMRA-labeled TCR probe fluorescence binding assay. inhibition, % at 9.4 µM. hit rate 48% among 1,200. AID 652036
* hit, by the source's call; . = no result given. Shown are actives, neighbours in structure and some others; about 1.8% of the full set was active somewhere. Unless noted, no stated cut-off is given here; in the data, active means inhibition above about 19%; inactive means the rest.

SMILES	Tn7 DDE FP	HTRA1 inhibitor	SIAE primary	TCR-CD3 inh	mABHD4 FP	Tn6 DDE FP	BSA TAMRA ctr	TCR-CD3 conf
CCCC(=O)N1CCC[C@]2(CC[C@H](CCC#N)O2)C1	0	.	-1	.	-2	-3	.	.
Cn1c(SCC(=O)c2ccc(O)c(O)c2)nnc1-c1cccs1	1	18	10	23*	24	4	-12	17
Cc1ccc(S(=O)(=O)N2CCC(C(=O)NNC(=O)c3ccccc3O)CC2)cc1C	-7	16	1	41*	1	4	3	32*
COc1cc(C2C3=C(CCCC3=O)Nc3[nH]n(-c4ccccc4)c(=O)c32)ccc1O (configuration not stated)	0	-1	2	2	5	3	.	.
O=C(OC12CCCN(C1)/C(=C/c1ccc(Cl)cc1)C2)c1ccc(F)cc1 (configuration not stated)	-5	.	6	.	7	-2	.	.
Cc1ccc(-n2c(O)c(C=Nc3ccccc3-c3n[nH]c(=S)[nH]c3=O)c3ccccc3c2=O)cc1C	-7	-110	-115	23*	-104	-12	-4	18
Cn1c(O)c(C2=c3ccccc3=NC2=O)[nH]c1=S	4	6	-2	-5	5	-7	.	.
CCC1=NN(C(=O)c2cccc([N+](=O)[O-])c2)C(O)(c2ccc(C)cc2)C1 (configuration not stated)	1	24	3	30*	-3	-2	-8	28*
CCCCCCCCN1C(=O)[C@@H](CC(=O)NCc2ccc(OC)c(OC)c2)C[C@@]2(C(=O)OC)C1=C[C@H](C(C)C)O[C@@H]2C1CC1	0	.	-3	.	-8	0	.	.
C[C@H]1[C@@H](C(=O)N2CCCC2)Cc2nc3ccccc3nc2C[C@@H]1c1ccccc1	3	.	0	.	4	4	.	.
O=C(C(=O)N1CCN(C(=O)c2ccccc2C(F)(F)F)CC1)c1cccc(C(F)(F)F)c1	0	.	-1	3	0	-2	.	.
O=C(O)c1ccccc1C(=O)Nc1ccc(S(=O)(=O)Nc2nccs2)cc1	4	3	2	38*	4	2	6	4
CCCOC(c1ccccc1)(c1ccc(C(F)(F)F)cc1)C(Oc1nc(C)cc(C)n1)C(=O)O (configuration not stated)	1	7	2	2	21	-6	.	.
O=C1NN=COc2ccccc21	4	6	-4	21*	-3	4	-12	11
Cc1ccc([C@H](C)NC(=O)C2=C(N)N(S(=O)(=O)c3ccc(C)cc3)C(C(=O)c3ccccc3)C2c2ccccc2Cl)cc1 (some centres not stated)	0	.	-7	.	-12	-2	.	.
Cc1cccc(-n2c(O)c(/C=N/NC(=O)c3ccccc3Cl)c3ccccc3c2=O)n1	-7	24	5	28*	0	-3	-3	37*
COc1ccc(Cl)cc1C(=O)NNC(=O)COC(=O)c1ccc(Br)o1	-5	5	-2	20*	0	1	8	15
C/C(=N\NC(=O)c1c(C)nc2ccccn12)c1ccc(O)cc1O	-8	9	5	49*	14	-3	-12	37*
O=C(Nc1ccc(S(=O)(=O)Nc2nccs2)cc1)c1nn(-c2ccccc2)ccc1=O	-3	7	0	20*	5	-3	-13	22*
C#CCN1CC(N(C)CCOC(=O)c2cc(C)cc(C)c2)CS1(=O)=O (configuration not stated)	2	.	2	.	-1	-1	.	.
CC(=O)Nc1cccc(C(=O)NNC(=O)c2ccc(NS(=O)(=O)c3cccs3)cc2)c1	-5	4	2	1	1	0	.	.
COCC(=O)Nc1c(C(=O)Nc2ccc3c(c2)OCO3)oc2ccccc12	0	2	0	9	5	1	.	.
Clc1ccc2nc(CSCc3ccccc3)cn2c1	3	1	1	39*	-5	1	2	1
CNC(=S)NNC(=O)c1cccn(Cc2ccc(Cl)c(Cl)c2)c1=O	9	-10	10	22*	16	6	1	27*
COC(=O)[C@]12C[C@H](CC(=O)NCCc3ccccc3OC)C(=O)N(Cc3ccc(Cl)cc3Cl)C1=C[C@H](COCc1ccccc1)O[C@@H]2C	2	.	-2	.	-7	-8	.	.

Screening data as filed in PubChem BioAssay.
